Calls of active or inactive are those of the source. The rule behind the calls is not given here.
How the values were obtained:
3T3-L1 [1] = test: Activation of AMPK pathway in mouse 3T3-L1 cells assessed as increase in CPT-1beta mRNA expression at 1 uM after 24 hrs by RT-qPCR analysis; type: cell-based; conditions: filed as activator
[2] = AUC(0 to t) in Sprague-Dawley rat at 2 mg/kg, iv up to 24 hrs by LC-MS/MS analysis; conditions: in vivo
3T3-L1 [3] = test: Activation of AMPK pathway in mouse 3T3-L1 cells assessed as increase in ACSL mRNA expression at 1 uM after 24 hrs by RT-qPCR analysis; type: cell-based; conditions: filed as activator
3T3-L1 [4] = test: Activation of AMPK pathway in mouse 3T3-L1 cells assessed as increase in NRF2 mRNA expression at 1 uM after 24 hrs by RT-qPCR analysis; type: cell-based; conditions: filed as activator
[5] = MRT(0 to infinity) in Sprague-Dawley rat at 2 mg/kg, iv up to 24 hrs by LC-MS/MS analysis; conditions: in vivo
3T3-L1 [6] = test: Activation of AMPK pathway in mouse 3T3-L1 cells assessed as increase in TFAM mRNA expression at 1 uM after 24 hrs by RT-qPCR analysis; type: cell-based; conditions: filed as activator
[7] = Clearance in Sprague-Dawley rat at 2 mg/kg, iv up to 24 hrs by LC-MS/MS analysis; conditions: in vivo
[8] = Toxicity in ip dosed C57BL/6J mouse administered for every other days for 6 weeks; type: organism-based; conditions: in vivo
In short: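 Male C57BL/6J mice (7–8 weeks) were fed an HFC diet (60% fat, 1% cholesterol) from week 1 and given 20 mg/kg i.p. every other day for 6 weeks from week 9, in saline with 10% ethanol and 10% castor oil, against a vehicle group. At the end, after a 6 h fast under ketamine/xylazine, plasma was taken for auto-analyzer ALT, AST, TBIL, ALB, BUN and creatinine, and tissues were weighed.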

Mus musculus [9] = test: Antiobesity activity in high fat diet-induced obese C57BL/6J mouse model assessed as decrease in fat mass at 20 mg/kg, ip administered for every other days for 6 weeks; type: functional, organism-based
3T3-L1 [10] = test: Activation of AMPK pathway in adipogenic cocktail-induced mouse 3T3-L1 cells assessed as increase in AMP to ATP ratio at 0.3 to 1 uM after 24 hrs; type: cell-based; conditions: filed as activator, dose 0.3-1 µM
3T3-L1 [11] = test: Activation of AMPK pathway in adipogenic cocktail-induced mouse 3T3-L1 cells with SiRNA-induced AMPKalpha knock down assessed as decrease in C/EBPalpha protein expression at 1 uM after 24 hrs by Western blot analysis; type: cell-based
In short: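 3T3-L1 cells at 80% density transfected with 50 nM AMPKα siRNA or negative control for 24 h. Once confluent, differentiated with adipogenic cocktail with or without compound. Protein by Western blot normalized to actin. TG measured by GPO-POD kit, normalized to BCA protein, expressed as % of control.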

3T3-L1 [12] = test: Activation of AMPK pathway in mouse 3T3-L1 cells assessed as increase in CPT1beta mRNA expression at 0.3 to 1 uM after 24 hrs by RT-qPCR analysis; type: cell-based; conditions: filed as activator, dose 0.3-1 µM
Mus musculus [13] = test: Antiobesity activity in high fat diet-induced obese C57BL/6J mouse model assessed as ratio of LDL cholesterol level to HDL cholesterol level at 20 mg/kg, ip administered for every other days for 6 weeks by auto-analyzer method (reference value: 0.4 +/- 0.13); type: functional
C2C12 [14] = test: Activation of AMPK pathway in mouse C2C12 cells assessed as increase in glucose uptake at 1 uM after 6 hrs in presence of LY-294002 by 2-NBDG/Hoechst 33342 staining based Confocal microscopic method; type: cell-based; conditions: filed as activator
In short: (§1)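 C2C12 myoblasts kept in DMEM with 10% FBS and 1% penicillin/streptomycin at 37 °C under 5% CO2.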

Mus musculus [15] = test: Antiobesity activity in high fat diet-induced obese C57BL/6J mouse model assessed as decrease in AUC of GTT at 20 mg/kg, ip administered for every other days for 3 weeks by GTT method; type: functional, organism-based
In short: (§2)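 Male C57BL/6J mice on HFC diet dosed i.p. For GTT, after 3 weeks of treatment: 6 h fast, then i.p. glucose 2 g/kg. For ITT, after 6 weeks: 6 h fast, then i.p. insulin 0.4 U/mouse. Tail-vein glucose measured at 0, 15, 30, 60 and 120 min; AUC calculated.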

C2C12 [16] = test: Activation of AMPK pathway in mouse C2C12 cells assessed as increase in glucose uptake at 0.3 to 1 uM after 6 hrs by 2-NBDG/Hoechst 33342 staining based Confocal microscopic method; type: cell-based; conditions: filed as activator, dose 0.3-1 µM; in short: as §1
Mus musculus [17] = test: Antiobesity activity in high fat diet-induced obese C57BL/6J mouse model assessed as LDL cholesterol level at 20 mg/kg, ip administered for every other days for 6 weeks by auto-analyzer method (reference value: 0.9 +/- 0.4 mM); type: functional
In short: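 Male C57BL/6J mice (7–8 weeks) fed HFC diet (60% fat, 1% cholesterol) for up to 14 weeks. From week 9, given 20 mg/kg i.p. every other day for 6 weeks in saline with 10% ethanol and 10% castor oil, or vehicle. Body weight and food intake recorded daily. At end, mice fasted 6 h, anesthetized, and blood collected into EDTA. Plasma chemistry run on an auto-analyzer; insulin by ultra-sensitive ELISA.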

3T3-L1 [18] = test: Lipid lowering activity in mouse 3T3-L1 cells assessed as reduction in adipogenic cocktail-induced triglyceride levels at 1 uM incubated for 6 days by Oil-red O staining based assay; type: functional, cell-based; conditions: time 6.0 day
In short: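 Differentiating 3T3-L1 cells were treated at 1 µM for 6 days, then washed with PBS and fixed in 4% formaldehyde for 1 h. Cells were stained with 0.3% Oil Red O for 30 min at room temperature in the dark and imaged at ×200.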

3T3-L1 [19] = test: Lipid lowering activity in mouse 3T3-L1 cells assessed as adipogenic cocktail-induced triglyceride levels at 1 uM after 6 to 9 days by GPO-POD assay relative to control; type: functional; conditions: time 6-9 day
In short: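 3T3-L1 cells were differentiated (cocktail on days 0–3, insulin thereafter) with 1 µM compound present during defined windows (days 0–3, 3–6, 6–9, or 0–3/0–6/0–9). TG was measured at day 9 by GPO-POD after Triton X-100 lysis and sonication. TG was normalized to BCA protein and expressed as % of differentiated control.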

Mus musculus [20] = test: Antiobesity activity in high fat diet-induced obese C57BL/6J mouse model assessed as decrease in AUC of ITT at 20 mg/kg, ip administered for every other days for 6 weeks by ITT method; type: functional, organism-based; in short: as §2
Mus musculus [21] = test: Anti-hyperglycemic activity in high fat diet-induced obese C57BL/6J mouse model assessed as decrease in blood glucose level at 20 mg/kg, ip; type: functional, organism-based; conditions: time hrs <=24, TDE = time-dependent effect
In short: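 C57BL/6J mice fed HFC diet (60% fat, 1% cholesterol). Single i.p. injection of saline or compound at 20 mg/kg. Blood glucose measured with a glucose monitor at 0, 0.5, 1, 2, 4, 8, 12 and 24 h.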

Mus musculus [22] = test: Antiobesity activity in high fat diet-induced obese C57BL/6J mouse model assessed as decrease in size of adipocytes at 20 mg/kg, ip administered for every other days for 6 weeks by H and E staining based assay; type: functional, organism-based

For `CN(C)CCCNc1nc(-c2[nH]c3ccccc3c2C=O)nc2ccccc12`, the Activity (3T3-L1 [1]) was “Active”, the AUC(0-t) at 24 h [2] was 635 ng·h/mL and the Activity (3T3-L1 [3]) was “Active”. The Activity (3T3-L1 [4]) was “Active”, the MRT inf [5] was 3.56 h and the Activity (3T3-L1 [6]) was “Active”. For the same molecule, the clearance [7] was 125 mL/min/kg.
In the case of `COc1ccc2[nH]c(-c3nc(NCCCCN4CCCC4)c4ccccc4n3)c(C=O)c2c1`, the LD50 at 1008 h [8] was 500 mg/kg, the Activity (Mus musculus [9]) was “Active” and the Activity (3T3-L1 [10]) was “Active”. The Activity (3T3-L1 [11]) was “inactive”, the Activity (3T3-L1 [12]) was “Active” and the Ratio (Mus musculus [13]) was 0.25. For the same molecule, the Activity (C2C12 [14]) was “Active”, the Activity (Mus musculus [15]) was “Active” and the Activity (C2C12 [16]) was “Active”. For the same molecule, the Activity (Mus musculus [17]) was 0.81 mM, the Activity (3T3-L1 [18]) was “Active” and the Activity (3T3-L1 [19]) was 35.3%. For the same molecule, the Activity (Mus musculus [20]) was “Active”, the Activity (Mus musculus [21]) was “Tde” and the Activity (Mus musculus [22]) was “Active”.

— ChEMBL document CHEMBL4732044, “Discovery of a promising agent IQZ23 for the treatment of obesity and related metabolic disorders” (Eur J Med Chem, 2020)
